The text below walks through data of article PMC6815762 (Drug Design, Development and Therapy, 2019).

The target of assay [1] is integrin αvβ3 (Homo sapiens, UniProt P05106+P06756). Description: Determination of the dissociation constant by ELISA. It is filed as binding. Summed up: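 Solution-phase ELISA after Friguet. Integrin αvβ3 (serial, 0.5–32 nM) was equilibrated with test peptide (0.5 nM) for 4 hrs at 37°C. The mixture was moved to wells precoated with anti-integrin αvβ3 antibody (1:50) for 1 hr at room temperature, washed, and bound complexes detected by ELISA. Absorbance was taken without receptor (A0) and at each receptor concentration (A). Run in triplicate; Kd from one-site specific binding nonlinear regression.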
(In general: ELISA stands for enzyme-linked immunosorbent assay.)

The subject of assay [2] is hCMEC/D3 cells. Description: Cell proliferation assay. It is filed as cell-based, human. As to conditions: 48 hr incubation, MTT, 570 nm, p > 0.05.
The test system of assay [3] is hCMEC/D3 cells. Put plainly: Tube formation assay on Matrigel. As to conditions: VEGF 10 ng/mL, positive control, 12 hr. It is filed as cell-based, human.
For assay [4], the target named is integrin αvβ3 (UniProt P06756). Put plainly: ELISA.

Peptide text beside a SMILES is read from it.

Sequence of integrin αvβ3 (UniProt P06756) (P06756 31-1048, chain 1 of 2): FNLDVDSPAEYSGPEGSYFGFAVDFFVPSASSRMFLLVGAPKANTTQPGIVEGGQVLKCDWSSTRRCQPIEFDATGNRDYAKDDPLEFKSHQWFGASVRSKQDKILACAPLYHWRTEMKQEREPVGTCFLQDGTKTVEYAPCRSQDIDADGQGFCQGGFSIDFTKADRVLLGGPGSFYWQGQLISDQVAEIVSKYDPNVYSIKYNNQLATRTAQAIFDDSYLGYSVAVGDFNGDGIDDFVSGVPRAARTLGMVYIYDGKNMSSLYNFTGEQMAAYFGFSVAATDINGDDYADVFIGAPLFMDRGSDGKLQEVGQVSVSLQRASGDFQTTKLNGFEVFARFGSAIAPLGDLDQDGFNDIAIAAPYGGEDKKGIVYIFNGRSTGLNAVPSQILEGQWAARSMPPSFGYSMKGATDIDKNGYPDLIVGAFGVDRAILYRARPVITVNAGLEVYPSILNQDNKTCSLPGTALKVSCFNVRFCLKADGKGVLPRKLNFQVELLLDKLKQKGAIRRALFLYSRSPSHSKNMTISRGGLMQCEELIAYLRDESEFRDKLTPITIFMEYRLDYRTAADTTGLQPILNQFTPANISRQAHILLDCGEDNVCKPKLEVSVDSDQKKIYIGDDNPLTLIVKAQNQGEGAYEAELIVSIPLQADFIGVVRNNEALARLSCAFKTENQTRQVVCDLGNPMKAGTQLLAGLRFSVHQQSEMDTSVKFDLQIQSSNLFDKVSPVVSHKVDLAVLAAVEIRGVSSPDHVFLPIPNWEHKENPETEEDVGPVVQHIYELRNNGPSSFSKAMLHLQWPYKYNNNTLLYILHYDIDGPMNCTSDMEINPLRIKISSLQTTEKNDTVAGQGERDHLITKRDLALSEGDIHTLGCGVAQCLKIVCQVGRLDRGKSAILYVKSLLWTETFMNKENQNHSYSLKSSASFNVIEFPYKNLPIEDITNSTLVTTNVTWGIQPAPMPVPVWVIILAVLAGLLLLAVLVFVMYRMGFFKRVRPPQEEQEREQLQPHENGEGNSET
Sequence of integrin αvβ3 (UniProt P06756) (P05106 27-788, chain 2 of 2, further chain): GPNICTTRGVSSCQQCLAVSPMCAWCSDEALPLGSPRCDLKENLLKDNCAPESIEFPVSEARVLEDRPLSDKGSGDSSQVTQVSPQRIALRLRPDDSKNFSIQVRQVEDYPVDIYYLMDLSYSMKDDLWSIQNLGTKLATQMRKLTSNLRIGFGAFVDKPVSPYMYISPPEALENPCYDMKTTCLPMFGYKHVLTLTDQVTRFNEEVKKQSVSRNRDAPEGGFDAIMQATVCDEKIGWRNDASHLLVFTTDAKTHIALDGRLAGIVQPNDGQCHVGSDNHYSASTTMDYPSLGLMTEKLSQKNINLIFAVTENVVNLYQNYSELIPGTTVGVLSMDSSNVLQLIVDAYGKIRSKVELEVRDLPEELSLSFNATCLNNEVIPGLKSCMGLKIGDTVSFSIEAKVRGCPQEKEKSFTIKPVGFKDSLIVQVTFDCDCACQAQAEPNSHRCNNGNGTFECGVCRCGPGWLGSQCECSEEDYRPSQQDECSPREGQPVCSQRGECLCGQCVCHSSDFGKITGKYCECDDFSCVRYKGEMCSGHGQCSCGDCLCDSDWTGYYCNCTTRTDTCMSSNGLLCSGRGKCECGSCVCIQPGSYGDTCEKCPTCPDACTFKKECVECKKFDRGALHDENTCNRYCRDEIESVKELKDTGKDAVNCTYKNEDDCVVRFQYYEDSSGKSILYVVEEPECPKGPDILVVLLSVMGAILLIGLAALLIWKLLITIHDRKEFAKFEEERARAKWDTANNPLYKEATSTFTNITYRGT
Sequence of integrin αvβ3 (Homo sapiens, UniProt P05106+P06756) (P06756 31-1048): as the sequence (P06756 31-1048, chain 1 of 2) above
Sequence of integrin αvβ3 (Homo sapiens, UniProt P05106+P06756) (P05106 27-788): as the sequence (P05106 27-788, chain 2 of 2, further chain) above

By Kd is commonly meant the concentration at which binding is half-saturated. The low end stands for tighter binding, the high end for weaker binding. In the case of `N=C(N)NCCC[C@H](NC(=O)[C@@H]1CCCN1C(=O)[C@H](Cc1c[nH]c2ccccc12)NC(=O)[C@H](CCCNC(=N)N)NC(=O)[C@H](Cc1ccccc1)NC(=O)[C@H](CC(=O)O)NC(=O)CNC(=O)[C@@H](N)CCCNC(=N)N)C(=O)O` [GCPF] (H-RGDFRWPR-OH), the Kd at integrin αvβ3 [1] amounted to 2.41 ± 0.455 nM. Besides, the proliferation inhibition rate in the assay on hCMEC/D3 cells [2] (1 μg/mL) is 0.15%; with hCMEC/D3 cells [2] (10 μg/mL), 13.49%; in the assay with hCMEC/D3 cells [2] (100 μg/mL), 3.90%; with hCMEC/D3 cells [2] (1000 μg/mL) it was 1.98%.
Consider VEGF, for which, in the assay on hCMEC/D3 cells [3], the “tube formation, result in words” value was “the tube-like structures were developed from clear elongated cell bodies, which connected to form a polygon network”.

B1: GCPF peptide (peptide)
peptide: RGDFRWPR
B1 returned a dissociation constant (Kd) with integrin αvβ3 [4] of 2.41 nM.
